Test [1] is described as follows: inhibitors of TNFa-induced NFkB p65 translocation, primary screen, imaging, HUVEC, MLSMR starter and 10KST1 sets (AID 438;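 active means inhibition above 20% together with a positive visual image hit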;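 further: compound added about 3h40 before a 20 min TNFalpha stimulation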;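 on inhibition: signal is the nuclear over cytoplasmic p65 intensity ratio per well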). The conditions noted are these: HUVEC TNFa-induced p65 nuclear translocation; cell count: measured here: nuclei count (cytotoxicity indicator), at 2.08 µM; inhibition: at 2 µM, stronger effect = higher value, 0% TNFa-plus-vehicle, 100% no-TNFa wells.
The nature of test [2]: reduction of polyQ htt aggregates in cells – imaging, exon1htt(103Q)mCFP cells, high-content imaging, primary screen (AID 483;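 active means visual image review flags a hit and inhibition of aggregation exceeds 20%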;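 further: compound exposure lasted 3 days before fixation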;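 on nuclei count: percent of the per-plate median nuclei count of sample wells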). The conditions noted are these: exon1htt(103Q)mCFP cell line, aggregate imaging, at 2 µM; inhibition of aggregation: stronger effect = higher value; nuclei count: measured here: cell count, toxicity.
Test [3] is described as follows: endothelial E-selectin expression blockers – imaging, HUVEC, immunofluorescence, MLSMR starter and 10KST1 sets, primary screen (AID 487).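 On inhibition: signal is fraction of cell area covered by stained E-selectin grains.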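 On nuclei count: 100% = median nuclei count of all wells on the same plate.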 The settings on record: HUVEC TNFalpha-induced E-selectin immunofluorescence imaging, at 2 µM; inhibition: stronger effect = higher value; nuclei count: measured here: cell number, toxicity.
The target in test [4] is Voltage-gated potassium channel subunit beta-2 (Rattus norvegicus) (UniProt P62483). Description: inhibitors of rat Kvbeta2 reductase activity – biochemical, NADPH fluorescence, primary screen (AID 622;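 active means fluorescence slope higher than the sample average by over 3 SD, cut at about -0.22 in these data, passing the limit was not always enough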;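 further: slope of raw intensity against log time taken from 70 to 1610 s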). The settings on record: recombinant KvBeta, 4-cyanobenzaldehyde reduction, at 10 µM, stronger effect = higher value.
Chain of Voltage-gated potassium channel subunit beta-2 (Rattus norvegicus) (P62483 whole entry, looked up): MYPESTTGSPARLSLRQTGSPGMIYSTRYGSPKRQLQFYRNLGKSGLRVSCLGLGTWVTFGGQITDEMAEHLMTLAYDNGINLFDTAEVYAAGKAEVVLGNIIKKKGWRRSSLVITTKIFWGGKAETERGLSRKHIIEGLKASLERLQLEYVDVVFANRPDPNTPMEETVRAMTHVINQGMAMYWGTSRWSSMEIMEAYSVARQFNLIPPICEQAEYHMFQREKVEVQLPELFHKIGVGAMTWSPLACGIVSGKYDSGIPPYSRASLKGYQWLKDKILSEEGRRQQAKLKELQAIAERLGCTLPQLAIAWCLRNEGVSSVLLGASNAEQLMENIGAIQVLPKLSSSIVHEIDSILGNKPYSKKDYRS
Test [5] shares this target. Description: enhancers of rat Kvbeta2 NADPH turnover – biochemical, NADPH fluorescence, primary screen (AID 623;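 active means NADPH fluorescence slope more negative than the mean of all samples by about 3 SD, 99.7% confidence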;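 further: fluorescence intensity change per second fitted from 20 to 320 s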). The conditions noted are these: Recombinant KvBeta, NADPH fluorescence decrease slope, 10 min; at 10 µM; stronger effect = lower value.
Test [6] concerns the target Muscarinic acetylcholine receptor M4 (Homo sapiens) (UniProt P08173). The test is described as follows: M4-linked GIRK flux change, two-sided – cell-based, HEK293 M4/GIRK, thallium flux, BTC-AM, M4 allosteric agonist project, primary screen (AID 625;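 active means fluorescence slope after compound addition differing from the mean of all tested samples at 99.7% confidence, mostly higher but some lower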;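 further: thallium influx through GIRK channels coupled to M4 in HEK293 cells with BTC-AM dye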). The settings on record: at 10 µM, actives lie on both sides. In outline: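 Material: HEK293 cells with M4 receptor and GIRK channels; Times: cells overnight at 37 °C, BTC-AM loading 1 h, reads 2 min total; Technique: kinetic BTC-AM fluorescence sampled at 1 Hz, 10 s pre-addition baseline; Read-out basis: slope over 15–24 s of trace normalized to starting intensity; Controls: carbachol positive, DMSO negative.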

A short description of test [7]: blockers of RIG-like receptor reporter activation – cell-based, Sendai virus stimulus, luciferase, 10K MLSCN set, TLR/RLR signaling modifier project, primary screen (AID 602276;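 active means inhibition at or above 50% at 10 µM; inactive means inhibition below 50%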;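 further: firefly luciferase from ISG56 promoter only with Renilla not read in this screen; 0% = Sendai virus plus DMSO and 100% = medium plus DMSO without virus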). The settings on record: HEK293 RL24 IRF3 luciferase reporter, at 10 µM, stronger effect = higher value. (In a reporter assay the amount or activity of a reporter protein is the signal.)
A short description of test [8]: TLR3 IRF3 reporter activation blockers – cell-based, poly I:C stimulus, luciferase, 10K MLSCN set, primary screen (AID 602277;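 active means inhibition of the reporter signal at or above 50%; inactive means inhibition below 50%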). The conditions noted are these: HEK293-TLR3 RL24 IRF3 luciferase reporter, at 10 µM, stronger effect = higher value.

The structures appear in SMILES notation. Calls of active or inactive are those of the source.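 How the source made its calls, unless noted: active means visually confirmed hit in the image check and inhibition above 20%; inconclusive means visually confirmed hit but inhibition not above 20%; inactive means no visual hit in the image check.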

Consider 14 compounds from PubChem BioAssay.

Chain of Muscarinic acetylcholine receptor M4 (Homo sapiens) (P08173 whole entry, looked up): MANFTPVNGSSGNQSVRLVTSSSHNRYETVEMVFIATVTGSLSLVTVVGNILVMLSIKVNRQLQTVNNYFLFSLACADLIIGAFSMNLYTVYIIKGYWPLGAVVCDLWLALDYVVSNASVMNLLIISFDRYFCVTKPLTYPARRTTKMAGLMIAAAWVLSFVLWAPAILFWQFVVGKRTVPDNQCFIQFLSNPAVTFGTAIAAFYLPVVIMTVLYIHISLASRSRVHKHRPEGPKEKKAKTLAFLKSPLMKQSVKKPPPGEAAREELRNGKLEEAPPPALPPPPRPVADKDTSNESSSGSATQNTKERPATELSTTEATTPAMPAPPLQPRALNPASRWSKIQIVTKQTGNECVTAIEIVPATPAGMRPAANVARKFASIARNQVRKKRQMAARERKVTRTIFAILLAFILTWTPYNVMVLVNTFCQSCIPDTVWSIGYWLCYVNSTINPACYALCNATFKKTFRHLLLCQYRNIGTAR

The inhibition is the change of the read-out against control, counted positive when it falls. With `CCOc1ccccc1N1CCN(c2nc(N)c(C#N)c(CC#N)c2C#N)CC1`, the cell count in test [1] was 687. For the same compound, the inhibition in test [1] is -1.7% (inactive); in test [3], -68.9% (inactive); in test [7] it was 20.4% (inactive); in test [8], 17.9% (inactive). Besides, the inhibition of aggregation in test [2] was -18.6% (inactive). In addition, the nuclei count in test [2] came to 88.7%; in test [3] it was 105%. In addition, the fluorescence slope was -0.592 (inactive) in test [4] and 0.00416 (inactive) in test [6]. The NADPH fluorescence slope in test [5] was -1e-05 (inactive).
For the compound `Cc1cc(C(=O)CSCc2nnc3n(CCC(C)C)c(=O)c4ccccc4n23)c(C)n1C`, the cell count in test [1] turned out to be 284. The inhibition in test [1] is -11.2% (inactive); in test [3] it was -26.1% (inactive); in test [7], 14.8% (inactive); in test [8] it was 26.1% (inactive). In test [2], the inhibition of aggregation was -1.8% (inactive). Further, the nuclei count in test [2] is 94.2%; in test [3], 88.8%. For the same compound, the fluorescence slope in test [4] is -0.558 (inactive); in test [6], 0.00507 (inactive). Also, the NADPH fluorescence slope in test [5] is 3.1e-06 (inactive).
As to `O=C(NCc1ccccn1)c1ccc2nc(-c3ccco3)c(-c3ccco3)nc2c1`, in test [1], the cell count stood at 626. The inhibition in test [1] was -27.2% (inactive); in test [3], -147% (inactive); in test [7], 10.9% (inactive); in test [8] it was 3.28% (inactive). Also, the inhibition of aggregation in test [2] is -52.7% (inactive). In addition, the nuclei count in test [2] stood at 82.3%; in test [3], 103%. Moreover, the fluorescence slope is -0.504 (inactive) in test [4] and 0.00242 (inactive) in test [6]. For the same compound, the NADPH fluorescence slope in test [5] was -2.5e-05 (inactive).
Consider `Cn1c(=O)c(-c2ccccc2)nn2c3ccccc3nc12`, for which, in test [1], the cell count is 704. For the same compound, the inhibition was -35.3% (inactive) in test [1], -79.5% (inactive) in test [3], 13.7% (inactive) in test [7] and 17.5% (inactive) in test [8]. In addition, in test [2], the inhibition of aggregation is 22.1% (inactive). Moreover, the nuclei count in test [2] is 96.1%; in test [3] it was 113%. Further, the fluorescence slope in test [4] was -0.19 (inactive); in test [6] it was 0.00522 (inactive). Further, in test [5], the NADPH fluorescence slope was 4.4e-07 (inactive).
With `COc1ccccc1-n1cnnc1SCC(=O)c1ccc[nH]1`, the cell count in test [1] is 544. Also, the inhibition is 6.1% (inactive) in test [1], 17.5% (inactive) in test [3], 9.86% (inactive) in test [7] and 10.8% (inactive) in test [8]. The inhibition of aggregation in test [2] was 6.1% (inactive). Besides, the nuclei count was 96.8% in test [2] and 77.8% in test [3]. For the same compound, the fluorescence slope is -0.532 (inactive) in test [4] and 0.00668 (inactive) in test [6]. The NADPH fluorescence slope in test [5] was -4.3e-05 (inactive).
Turning to `O=C(CSc1nnc(-c2cccs2)o1)N1CCOCC1`, in test [1], the cell count came to 280. Besides, the inhibition in test [1] is -13.9% (inactive); in test [3] it was -6.3% (inactive); in test [7], -8.48% (inactive); in test [8] it was -10.8% (inactive). The inhibition of aggregation in test [2] is -11.6% (inactive). The nuclei count in test [2] is 88.7%; in test [3] it was 118%. The values for the fluorescence slope in test [4] and in test [6] were -0.539 (inactive) and 0.0054 (inactive), respectively. Besides, the NADPH fluorescence slope in test [5] was -3.4e-05 (inactive).
With `Cn1c(=O)cc(OCC(=O)N2CCN(c3cccc(C(F)(F)F)c3)CC2)c2ccccc21`, the cell count in test [1] is 377. Also, the inhibition is -8.3% (inactive) in test [1], -12.8% (inactive) in test [3], 13.7% (inactive) in test [7] and 15.2% (inactive) in test [8]. Further, the inhibition of aggregation in test [2] is -13.4% (inactive). In addition, the nuclei count in test [2] was 118%; in test [3], 113%. The values for the fluorescence slope in test [4] and in test [6] were -0.426 (inactive) and 0.00701 (inactive), respectively. In addition, the NADPH fluorescence slope in test [5] was 6.8e-05 (inactive).
As for `COc1cccc(OC)c1C(=O)N1CCOCC1`, in test [1], the cell count was 505. In addition, the inhibition in test [1] was -7.7% (inactive); in test [3], -105% (inactive); in test [7], 17.5% (inactive); in test [8], 25.3% (inactive). Further, the inhibition of aggregation in test [2] was 7.2% (inactive). In addition, the nuclei count is 103% in test [2] and 126% in test [3]. Moreover, the values for the fluorescence slope in test [4] and in test [6] were -0.536 (inactive) and 0.00602 (inactive), respectively. For the same compound, in test [5], the NADPH fluorescence slope is -3.1e-05 (inactive).
Turning to `CCn1cc(C(=O)N2CCN(C(=O)c3ccco3)CC2)c2cc(OC)c(OC)cc2c1=O`, the cell count in test [1] is 235. Further, the inhibition in test [1] was -2.3% (inactive); in test [3], -55.5% (inactive); in test [7], 13.9% (inactive); in test [8], 15.4% (inactive). The inhibition of aggregation in test [2] is -10% (inactive). The nuclei count in test [2] amounted to 105%; in test [3] it was 121%. Besides, the fluorescence slope was -0.515 (inactive) in test [4] and 0.00709 (inactive) in test [6]. Also, the NADPH fluorescence slope in test [5] was 8.7e-05 (inactive).
In the case of `COc1ccc(S(=O)(=O)N2CCN(C3CCCCCCC3)CC2)cc1`, in test [1], the cell count came out at 360. Besides, the inhibition in test [1] was 2% (inactive); in test [3], -8.4% (inactive); in test [7], 16.2% (inactive); in test [8] it was 24.3% (inactive). In test [2], the inhibition of aggregation is 5.1% (inactive). The nuclei count in test [2] was found to be 105%; in test [3], 108%. For the same compound, the fluorescence slope in test [4] is -0.533 (inactive); in test [6] it was 0.00334 (inactive). The NADPH fluorescence slope in test [5] was -5.6e-05 (inactive).
Consider `CCOC(=O)Nc1c(C(=O)OC)[nH]c2cccc(OC)c12`, for which the cell count in test [1] was 526. Moreover, the inhibition in test [1] was -0.5% (inactive); in test [3], -32.4% (inactive); in test [7], -7.18% (inactive); in test [8], -3.25% (inactive). Moreover, the inhibition of aggregation in test [2] is -15.7% (inactive). In addition, the nuclei count in test [2] stood at 109%; in test [3], 126%. For the same compound, the figures for the fluorescence slope in test [4] and in test [6] were -0.478 (inactive) and 0.00517 (inactive), respectively. For the same compound, the NADPH fluorescence slope in test [5] is 3e-05 (inactive).
`COC(=O)C1(C)NC(c2ccco2)C2C(=O)N(c3ccc(C)cc3)C(=O)C21` (centres undefined): the cell count in test [1] is 560. Further, the inhibition in test [1] is -17.5% (inactive); in test [3], -40.3% (inactive); in test [7], 14.7% (inactive); in test [8], 17.2% (inactive). In addition, in test [2], the inhibition of aggregation is -8.7% (inactive). The figures for the nuclei count in test [2] and in test [3] were 113% and 114%, respectively. For the same compound, the fluorescence slope in test [4] is -0.318 (inactive); in test [6], 0.00521 (inactive). In addition, in test [5], the NADPH fluorescence slope was -3.5e-05 (inactive).
Turning to `O=C(O)C1C2CCC(C2)C1C(=O)NCCCn1ccnc1` (centres undefined), the cell count in test [1] amounted to 486. Besides, the inhibition is 0% (inactive) in test [1], 65.4% (active) in test [3], -12.1% (inactive) in test [7] and -16.7% (inactive) in test [8]. Also, in test [2], the inhibition of aggregation is 18.3% (inactive). Also, the nuclei count in test [2] stood at 72.3%; in test [3], 65.1%. For the same compound, the figures for the fluorescence slope in test [4] and in test [6] were -0.491 (inactive) and 0.0041 (inactive), respectively. Moreover, the NADPH fluorescence slope in test [5] is -8.2e-05 (inactive).
`CCCCOc1ccc(NC(=O)Cn2c(=O)ccc3c(C)cc(C)nc32)cc1`: in test [1], the cell count worked out at 400. Besides, the inhibition was 5.6% (inactive) in test [1], -342% (inactive) in test [3], 15.2% (inactive) in test [7] and 20.7% (inactive) in test [8]. The inhibition of aggregation in test [2] was 11.8% (inactive). The results for the nuclei count in test [2] and in test [3] were 88.5% and 149%, respectively. Further, the fluorescence slope in test [4] was -0.565 (inactive); in test [6] it was 0.0062 (inactive). Besides, in test [5], the NADPH fluorescence slope is 8.6e-06 (inactive).
